{
  "source": "ChEMBL document CHEMBL3763097",
  "about": "“Synthesis and biological evaluation of 5,10-dihydro-11H-dibenzo[b,e][1,4]diazepin-11-one structural derivatives as anti-cancer and apoptosis inducing agents” (Eur J Med Chem, 2016)",
  "key": {"MDA-MB-231 [1]": {"tested_on": "MDA-MB-231", "experiment": "Induction of apoptosis in human MDA-MB-231 cells assessed as condensation of nuclei at 0.5 to 2 uM after 48 hrs by Hoechst […] staining based fluorescence microscopy", "assay_type": "functional, cell-based", "how_it_was_run": "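Cells at 25×10^4 per well were allowed to adhere 24 h, then treated with 0.5, 1 and 2 µM compound for 48 h at 37 °C. After a PBS wash they were stained with Hoechst […] (5 µg/mL) for 30 min at room temperature and washed twice. Nuclear morphology was viewed by fluorescence microscopy (ex 350/em 460 nm).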"}, "A549 [2]": {"tested_on": "A549", "experiment": "Cell cycle arrest in human A549 cells assessed as accumulation at S phase at 2 uM after 24 to 48 hrs by propidium iodide staining based flow cytometry (reference value: 18.3%)", "assay_type": "functional", "how_it_was_run": "(§1)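 Cells were seeded at 1×10^6 per well and treated 24 h later with 0.5, 1 or 2 µM compound; DMSO-treated cells served as control. Methods give harvest at 48 h (floating plus trypsinised cells); the figure legend says 24 h. Cells were fixed in 70% ethanol for 30 min at 4 °C and stained with PI, Triton X-100 and RNase A for 15 min in the dark. 10000 events were counted by flow cytometry.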"}, "MDA-MB-231 [3]": {"tested_on": "MDA-MB-231", "experiment": "Induction of apoptosis in human MDA-MB-231 cells assessed as viable cells at 1 uM after 24 hrs by Annexin V-FITC/PI dual staining based flow cytometry (reference value: 91%)", "assay_type": "functional", "conditions": "MDA-MB-231, 24 h, read-out: Activity"}, "[4]": {"experiment": "Cytotoxicity against human U87MG cells assessed as growth inhibition after 72 hrs by MTT assay", "assay_type": "functional, cell-based, U-87MG ATCC", "conditions": "U-87 MG", "how_it_was_run": "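Cells in RPMI 1640 (PC-3, A549, MDA-MB-231) or DMEM (U87MG, MCF-7) with 10% FBS, passages 4-10, were seeded at 3000-5000 per well and left 24 h. Compounds in DMSO/medium were added for 72 h; DMSO served as control. MTT (5 mg/mL) was added for 4 h and formazan dissolved in DMSO. Absorbance was read at 570 nm minus 630 nm. % inhibition was taken versus DMSO, with IC50 by probit; mean ± SD of three experiments in triplicate.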"}, "MDA-MB-231 [5]": {"tested_on": "MDA-MB-231", "experiment": "Cell cycle arrest in human MDA-MB-231 cells assessed as accumulation at G2/M phase at 2 uM after 24 to 48 hrs by propidium iodide staining based flow cytometry (reference value: 20.2%)", "assay_type": "functional", "how_it_was_run": "as §1"}, "MDA-MB-231 [6]": {"tested_on": "MDA-MB-231", "experiment": "Cell cycle arrest in human MDA-MB-231 cells assessed as accumulation at G0/G1 phase at 0.5 uM after 24 to 48 hrs by propidium iodide staining based flow cytometry (reference value: 74.4%)", "assay_type": "functional", "how_it_was_run": "as §1"}, "A549 [7]": {"tested_on": "A549", "experiment": "Induction of apoptosis in human A549 cells assessed as viable cells at 2 uM after 24 hrs by Annexin V-FITC/PI dual staining based flow cytometry (reference value: 85%)", "assay_type": "functional", "conditions": "A549, 24 h, read-out: Activity"}, "MDA-MB-231 [8]": {"tested_on": "MDA-MB-231", "experiment": "Cytotoxicity against human MDA-MB-231 cells assessed as inhibition of colony formation after 24 hrs by methylene blue staining-based assay", "assay_type": "functional, cell-based", "how_it_was_run": "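Clonogenic assay. Cells were plated at 500 per well and allowed to adhere 24 h. Compound was added at 0.1, 1 and 10 µM for 24 h, then medium was replaced and cells grown a further 14 days. Colonies were fixed with 4% paraformaldehyde, stained with 0.5% methylene blue in PBS for 30 min, rinsed and photographed.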"}, "MDA-MB-231 [9]": {"tested_on": "MDA-MB-231", "experiment": "Cell cycle arrest in human MDA-MB-231 cells assessed as accumulation at G2/M phase at 1 uM after 24 to 48 hrs by propidium iodide staining based flow cytometry (reference value: 20.2%)", "assay_type": "functional", "how_it_was_run": "as §1"}, "MDA-MB-231 [10]": {"tested_on": "MDA-MB-231", "experiment": "Cell cycle arrest in human MDA-MB-231 cells assessed as accumulation at S phase at 1 uM after 24 to 48 hrs by propidium iodide staining based flow cytometry (reference value: 4.6%)", "assay_type": "functional", "how_it_was_run": "as §1"}, "A549 [11]": {"tested_on": "A549", "experiment": "Induction of apoptosis in human A549 cells assessed as late apoptotic cells at 0.5 uM after 24 hrs by Annexin V-FITC/PI dual staining based flow cytometry (reference value: 4.5%)", "assay_type": "functional"}},
  "note": "Calls of active or inactive are those of the source. No cut-off for these calls is given here.",
  "data": [
    {"smiles": "O=C1c2ccccc2Nc2ccccc2N1Cc1cn(Cc2ccccc2)nn1", "values": [
      {"measurement": "Activity", "setting": "MDA-MB-231 [1]", "result": "Active"},
      {"measurement": "Activity", "setting": "A549 [2]", "result": 13.8, "unit": "%"},
      {"measurement": "viability at 1 µM", "setting": "MDA-MB-231 [3]", "result": 73, "unit": "%"},
      {"measurement": "IC50", "setting": "[4]", "result": 6.97, "unit": "µM"},
      {"measurement": "Activity", "setting": "MDA-MB-231 [5]", "result": 63.4, "unit": "%"},
      {"measurement": "Activity", "setting": "MDA-MB-231 [6]", "result": 73.6, "unit": "%"},
      {"measurement": "viability at 2 µM", "setting": "A549 [7]", "result": 63.8, "unit": "%"},
      {"measurement": "inhibition", "setting": "MDA-MB-231 [8]", "result": "Dose-dependent effect"},
      {"measurement": "Activity", "setting": "MDA-MB-231 [9]", "result": 33.6, "unit": "%"},
      {"measurement": "Activity", "setting": "MDA-MB-231 [10]", "result": 6.7, "unit": "%"},
      {"measurement": "Activity", "setting": "A549 [11]", "result": 12.7, "unit": "%"}
    ]}
  ]
}
